RGS4 block: human RGS4 inhibition; AID 463165; P49798; HEK293 M3R/RGS4 inducible, Fluo-4 calcium flux; stronger effect = higher value; triggered by carbachol at its EC20; hit rate 0.45% among 310,000; B-score at 10 µM;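 active = B-score, a plate-corrected calcium signal, over three deviations above library mean, with baseline fluorescence within five deviations of library mean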;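 also: RGS4 expression induced by doxycycline in cells with stable M3 receptor; B-score is computed from the integrated fluorescence ratio over baseline after carbachol; higher B-score means a larger calcium signal and so more RGS4 inhibition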
MrgX1 PAM: human MrgX1 positive allosteric modulation, primary screen; AID 588675; Q96LB2; B-score at 10 µM; MrgX1-HEK293, Fluo-4 calcium flux, FDSS; stronger effect = higher value; hit rate 0.63% among 310,000;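 active = plate-corrected calcium response at least 3 library SD above typical, normal starting fluorescence, not activating the receptor alone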;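 also: compound read alongside a low EC10 to EC30 dose of BAM8-22 agonist; peak minus trough fluorescence over baseline measured at the second addition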
Target sequence (Q96LB2 whole entry, looked up): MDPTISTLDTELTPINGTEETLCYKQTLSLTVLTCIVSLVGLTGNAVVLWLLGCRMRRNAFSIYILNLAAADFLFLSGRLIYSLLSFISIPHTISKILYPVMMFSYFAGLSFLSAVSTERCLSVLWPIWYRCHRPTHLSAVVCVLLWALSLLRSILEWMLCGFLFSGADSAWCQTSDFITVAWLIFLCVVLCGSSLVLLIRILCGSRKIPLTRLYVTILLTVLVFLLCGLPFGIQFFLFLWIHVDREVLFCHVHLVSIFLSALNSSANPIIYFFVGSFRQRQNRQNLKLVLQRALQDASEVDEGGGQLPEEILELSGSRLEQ
MrgX1 antag: human MrgX1 receptor antagonism, primary screen. MRGX1-HEK293 calcium flux, Fluo-4, BAM8-22 antagonism; stronger effect = lower value. B-score at 10 µM. hit rate 1.3% among 310,000. AID 588676;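 active = calcium-response B-score plate-corrected more than 3 library SD below zero, starting fluorescence within 5 deviations, no agonist response on first addition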;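 also: peak minus trough fluorescence over baseline after final BAM8-22 challenge near maximal dose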
RGS4 act: potentiators or activators of RGS4. hit rate 0.92% among 310,000. B-score at 10 µM. HEK293 M3R/inducible RGS4, carbachol calcium flux Fluo4; stronger effect = lower value;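 active = B-score of the integrated calcium signal more than 4 SD below the library mean, with starting fluorescence not abnormally high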;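 also: negative B-score means reduced calcium response which marks RGS4 activation or potentiation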
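Reagent: ECmax carbachol challenge; Test system: M3R-expressing HEK293 line, RGS4 induced by doxycycline; Schedule: overnight RGS4 induction, 30 min dye load 37 °C, 20 min compound RT; Detection: calcium dye Fluo4 fluorescence; Read-out: Agonist-evoked peak-minus-minimum fluorescence over baseline, integrated ratio, B score.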
MrgX1 agonist: activates human MrgX1 receptor signaling | Q96LB2 | MrgX1-HEK293 cells, Fluo-4 calcium fluorescence, agonist mode; stronger effect = higher value | B-score at 10 µM | hit rate 0.44% among 310,000;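 active = calcium response B-score plate-corrected fluorescence ratio at least 3 library SD, with starting fluorescence B-score inside 5 SD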
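Test system: HEK293 cells stably expressing human MrgX1 receptor; Input: fifteen thousand cells per well; Dosing: compound delivered in addition one of three; Schedule: overnight seeding, then 1 h dark dye loading; Technique: Fluo-4 NW calcium fluorescence; Measure: B-scored fluorescence response ratio; Controls: positive and negative controls per plate.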
MrgX1 allo conf: confirmation of human MrgX1 receptor positive allosteric modulators | activation (ratio percentage), % at 10 µM | hit rate 13% among 1,200 | shares compounds with MrgX1 PAM | MrgX1-HEK293, Fluo-4 calcium fluorescence, FDSS;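 active = ratio at least 3 SD above the weak peptide control, stable starting fluorescence, no direct agonism earlier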;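 also: compound followed by low BAM8-22 agonist challenge near EC20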
HEK293 Ca flux: MrgX1 antagonist counter-screen hit in parental HEK293 cells; shares compounds with MrgX1 antag; Fluo-4 calcium fluorescence, FDSS; fluorescence ratio F(max-min)/F0 at 10 µM; hit rate 2% among 4,000; AID 624111;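 active = duplicate-averaged calcium fluorescence ratio at least three times the standard deviation of buffer wells, a nonspecific response in parental cells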
HEK293 Ca counter: counter-screen for MrgX1 allosteric activators: effect in parental HEK293 cells; parental HEK293 calcium flux, Fluo-4 fluorescence ratio; stronger effect = higher value; shares compounds with MrgX1 antag; hit rate 0.4% among 4,000; AID 624114; fluorescence ratio F(max-min)/F0 at 10 µM;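 active = calcium fluorescence ratio, averaged over duplicates, at least 3 SD of the buffer-well ratio, meaning a nonspecific response in receptor-free cells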;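 also: untransfected parental HEK293 lacking MrgX1 used as counterscreen for MrgX1 allosteric activators; fluorescence change taken during the second addition on a kinetic imager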
HEK293 Ca cntr2: activity in parental HEK293 cells lacking MrgX1 receptor; fluorescence ratio F(max-min)/F0 at 10 µM; AID 624115; hit rate 8.7% among 4,000; shares compounds with MrgX1 antag; Fluo-4 calcium fluorescence (FDSS); stronger effect = higher value;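 active = calcium fluorescence ratio at least three times the spread of buffer wells, meaning a non-specific response in parental cells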
Numbers without * were called inactive; i = inactive; x = no result shown. Compounds with a hit are over-represented: about 3.5% of the library has one in this group of screens.

SMILES	RGS4 block	MrgX1 PAM	MrgX1 antag	RGS4 act	MrgX1 agonist	MrgX1 allo conf	HEK293 Ca flux	HEK293 Ca counter	HEK293 Ca cntr2
Cc1nc2c(C)cccn2c(=O)c1NC(=O)c1ccc2c(c1)OCO2	i	i	i	i	i	x	x	x	x
O=C(Oc1ccc(C(=S)N2CCOCC2)cc1)c1ccc([N+](=O)[O-])cc1[N+](=O)[O-]	i	i	i	i	i	x	x	x	x
CSc1nccc(Nc2ccccc2)c1C#N	i	16*	i	i	i	8.6%*	i	i	i
CS(=O)(=O)CC(=O)Nc1ccc2nc3n(c(=O)c2c1)CCCCC3	i	i	i	i	i	x	x	x	x
NC(=O)COC(=O)c1cccc(S(=O)(=O)N2CCCCC2)c1	i	11*	i	i	i	i	i	i	i
Cc1ccc(OCC(=O)Nc2ccccc2-c2ccccc2)cc1	i	6.6*	i	i	i	i	i	i	i
Cc1sc2ncnc(N3CCCCC3C)c2c1C (centres undefined)	i	12*	i	i	i	6.3%*	i	i	i
COc1ccc(C2=CC(c3ccc(F)cc3)n3nnnc3N2)cc1 (centres undefined)	i	7*	i	i	i	i	i	i	i
CN1CCCC(OC(=O)c2ccccc2Br)C1 (centres undefined)	i	6.6*	i	i	i	i	i	i	i
Cc1ccc(Nc2nc3ccccc3s2)c(C)c1	i	7*	i	i	i	i	i	i	i
Cc1cc(-c2nnnn2-c2ccc(C(F)(F)F)cc2)no1	i	7*	i	i	i	i	i	i	i
CCOC(=O)Cc1csc(NC(=O)c2ccc(Br)cc2)n1	i	12*	i	i	i	i	i	i	i
COc1ccc(CC(=O)N(c2ccccc2)c2nc(C)cs2)cc1	i	11*	i	i	i	i	i	i	i
CN1/C(=C\C=O)C(C)(C)c2ccccc21	i	i	i	i	i	x	x	x	x
COc1ccc(OC(=O)COc2cccc(C)c2)cc1	i	i	i	i	i	x	x	x	x
C/C=C\C=C/C(=O)Nc1cccc(C2=NOC3(C2)C[C@H](C(N)=O)N(C(=O)c2ccc(OC)cc2)C3)c1 (some centres undefined)	i	i	i	i	i	x	x	x	x
CC12COC3(C(N)=O)CC1CCC32C (centres undefined)	i	i	i	i	i	x	x	x	x
CC(C)C(=O)Nc1cccc(C(=O)NCc2ccc3c(c2)OCO3)c1	i	i	i	i	i	x	x	x	x
CC(C)c1ccc(NC(=S)Nc2ccc3[nH]c(=O)[nH]c3c2)cc1	i	15*	i	i	i	i	i	i	i
Cc1ccn2c(Nc3ccccc3C)c(-c3ccccn3)nc2c1	i	9.1*	i	i	i	i	i	i	i
CC1(C)CC2CC(C)(CN2CC(O)c2ccccc2)C1 (centres undefined)	i	i	i	i	i	x	x	x	x
Cc1cc(C)c(OCC(=O)Nc2ccccc2N2CCOCC2)c(C)c1	i	6.9*	i	i	i	i	i	i	i
CC12COC3(C(=O)Nc4ccccc4)CC1CCC32C (centres undefined)	i	9.7*	i	i	i	i	i	i	i
